Experimental data as given in ChEMBL document CHEMBL4270554, “Discovery of the cancer cell selective dual acting anti-cancer agent (Z)-2-(1H-indol-3-yl)-3-(isoquinolin-5-yl)acrylonitrile (A131)” (Eur J Med Chem, 2018).

Experiments:
[1] = tested on: HeLa; experiment: Potency index, ratio of autophagy induction of test compound to chloroquine in human HeLa cells; type: functional
[2] = Intrinsic clearance in pooled female rat liver microsomes assessed per mg protein at 3 uM preincubated for 5 mins followed by NADPH addition measured after 45 mins by LC-MS/MS method; type: ADME, microsome; conditions: read-out: CLH
Outline: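 Pooled female or male rat liver microsomes (0.3 mg protein/mL) with substrate at final 3 μM in 0.1 M phosphate pH 7.4. Pre-incubated 5 min at 37 °C, then started with NADPH (final 1 mM). Sampled at 0–45 min in triplicate, quenched with cold acetonitrile plus internal standard. Parent measured by LC-MS/MS. Midazolam as positive control; no-NADPH negative control.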

[3] = tested on: hTERT-BJ; experiment: Inhibition of mitotic progression in human hTERT-BJ cells transformed with hTert, small t, shRNAs against p53 and pRb and H-RasV12-ER assessed as increase in phosphorylated histone H3 (Ser10) level at 5 uM after 24 hrs by immunoblot analysis relative to control; type: functional
Outline: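 Fully transformed BJ fibroblasts (hTert, small t, shRNAs to p53 and pRb, H-RasV12-ER) treated 24 h at 5 μM. Immunoblot protocol as for HeLa. pH3 (Ser10) band intensity expressed as fold of DMSO control; under 2-fold counted as insignificant.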

[4] = tested on: BJ; experiment: Cell cycle arrest in human BJ cells assessed as accumulation at sub-G1 phase at 5 uM after 48 hrs; type: cell-based
Outline: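 Isogenic normal and fully transformed BJ fibroblasts (hTert, small t, shRNAs to p53 and pRb, H-RasV12-ER) exposed to 5 μM for 48 h. Percentage of cells in sub-G1 phase determined as a cell death measure.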

[5] = Antiproliferative activity against human BJ cells after 72 hrs by MTT assay; type: cell-based
Outline: (§1)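 Cells cultured at 37 °C, 5% CO₂ in medium with 10% FBS and penicillin/streptomycin, used within 12-20 passages. Seeded at 2.5×10^3 cells/well for 24 h, then compound added from DMSO stocks at 200-fold final concentration (final DMSO 0.5% v/v). After 72 h, 0.5 mg/mL MTT for 3 h, formazan dissolved in DMSO, A570 read. IC50 from sigmoidal fit; three independent determinations.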

[6] = Antiproliferative activity against human IMR90 cells after 72 hrs by MTT assay; type: cell-based; conditions: IMR-90 cells; outline: as §1
[7] = Antiproliferative activity against human hTERT-RPE1 cells after 72 hrs by MTT assay; type: cell-based, TERT-RPE1; outline: as §1
[8] = Antiproliferative activity against human NCC24 cells after 72 hrs by MTT assay; type: functional; outline: as §1
[9] = Antiproliferative activity against human SNU620 cells after 72 hrs by MTT assay; type: functional; conditions: SNU620, 72 h; outline: as §1
[10] = tested on: SCH; experiment: Antiproliferative activity against human SCH cells after 72 hrs by MTT assay; type: functional; outline: as §1
[11] = tested on: AGS; experiment: Antiproliferative activity against human AGS cells after 72 hrs by MTT assay; type: functional; outline: as §1
[12] = tested on: IM95; experiment: Antiproliferative activity against human IM95 cells after 72 hrs by MTT assay; type: functional; conditions: IM95, 72 h; outline: as §1
[13] = tested on: A549; experiment: Antiproliferative activity against human A549 cells after 72 hrs by MTT assay; type: functional; conditions: A549, 72 h; outline: as §1
[14] = tested on: U2OS; experiment: Antiproliferative activity against human U2OS cells after 72 hrs by MTT assay; type: functional; outline: as §1
[15] = Antiproliferative activity against human AC10 cells at 50 uM after 72 hrs by MTT assay; type: cell-based
[16] = tested on: SNU-16; experiment: Antiproliferative activity against human SNU16 cells after 72 hrs by MTT assay; type: functional; conditions: SNU-16, 72 h; outline: as §1
[17] = tested on: Salmonella typhimurium; experiment: Genotoxicity in Salmonella typhimurium TA100 after 48 hrs in presence of S9 mix by Ames test; type: toxicity, organism-based; conditions: salmonella enterica subsp. enterica serovar typhimurium
[18] = tested on: BJ; experiment: Antiproliferative activity against human BJ cells assessed as reduction in cell viability at 5 uM incubated for 4 days followed by compound washout measured after 11 days by cell counting method; type: cell-based; conditions: 96 h
Outline: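 Normal BJ fibroblasts synchronized in G1 by 2-day serum starvation (0.1% FBS), released into 10% FBS medium and exposed to 5 μM for 2, 4 or 11 days. After 2 or 4 days drug removed and growth continued in fresh medium up to 11 days. Total cell numbers by automated counter; mean ± S.D., n>6.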

[19] = Half life in pooled female rat liver microsomes at 3 uM preincubated for 5 mins followed by NADPH addition measured after 45 mins by LC-MS/MS method; type: ADME, microsome
Outline: (§2)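 Pooled female or male rat liver microsomes (0.3 mg protein/mL) with 3 μM substrate in 0.1 M phosphate buffer pH 7.4, pre-incubated 5 min at 37 °C, started with 1 mM NADPH. Samples at 0-45 min quenched in cold acetonitrile with internal standard, analysed by LC-MS/MS. Triplicates; midazolam positive control, no-NADPH negative control.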

[20] = Half life in pooled male rat liver microsomes at 3 uM preincubated for 5 mins followed by NADPH addition measured after 45 mins by LC-MS/MS method; type: ADME, microsome; outline: as §2
[21] = tested on: HeLa; experiment: Inhibition of colony formation in human HeLa cells at 0.6 uM after 7 days by plate colony counting method relative to control; type: functional; conditions: 168 h
Outline: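 Anchorage-independent growth: HeLa cells (1×10^4 per well) in 0.4% soft agar layered over 1% agar. Compound added at final 0.15, 0.3, 0.6, 1.25, 2.5 and 5 μM. HeLa colonies counted.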

[22] = tested on: Mus musculus; experiment: Toxicity in BALB/c athymic nu/nu mouse xenografted with human HCT15 cells assessed as effect on body weight at 20 mg/kg, ip bid administered 12 days; type: organism-based; conditions: in vivo, 288 h
Outline: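 Female BALB/c nu/nu mice aged 5–7 weeks, implanted subcutaneously in the flank with 5×10^6 HCT15 cells. At mean tumour 100–300 mm³, randomised into groups of 6. Given 20 mg/kg ip twice daily for 12 days, vehicle 10% DMSO/50% PEG400 in water pH 5.0.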

[23] = tested on: HeLa; experiment: Induction of autophagy in human HeLa cells assessed as increase in LC3-2 to LC3-1 ratio at 1.25 uM after 6 hrs by immunoblot analysis relative to control; type: functional
Outline: (§3)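 HeLa cells exposed 6 h to test agent (0.625–10 μM series) or chloroquine (1.25–100 μM series) vs DMSO; lysed in 1% Triton buffer (25 mM Tris pH 8.0, 150 mM NaCl, DTT, protease/phosphatase inhibitors), 14% SDS-PAGE, immunoblot with anti-LC3, anti-pH3(Ser10), β-actin loading. LC3-II/LC3-I band intensity ratio expressed relative to DMSO control.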

[24] = tested on: HeLa; experiment: Induction of autophagy in human HeLa cells assessed as increase in LC3-2 to LC3-1 ratio at 2.5 uM after 6 hrs by immunoblot analysis relative to control; type: functional; outline: as §3

For `N#C/C(=C\c1cccc2cnccc12)c1c[nH]c2ccccc12`, the Ratio [1] was 4 - 10, the microsomal CLint at 3 µM [2] was 59 µL/min/mg and the “fold change (FC)” value [3] was 7.3. For the same compound, the Activity [4] was “Non-Toxic”, the GI50 at 72 h [5] was 8100 nM and the GI50 at 72 h [6] was 5800 nM. For the same compound, the GI50 at 72 h [7] was 5200 nM, the GI50 [8] was 1200 nM and the GI50 [9] was 1000 nM. It also gave a GI50 [10] of 1700 nM, a GI50 [11] of 1100 nM and a GI50 [12] of 1000 nM. It also gave a GI50 [13] of 2000 nM, a GI50 [14] of 1500 nM and an Activity [15] of 77.6%. The GI50 [16] was 1000 nM, the Activity [17] was “Non-Toxic” and the Activity [18] was “Non-Toxic”. It also gave a half-life at 3 µM [19] of 40.2 min, a half-life at 3 µM [20] of 7.7 min and an inhibition at 0.6 µM [21] of 50%. The Activity [22] was “Non-Toxic”, the “fold change (FC)” value [23] was 2.3 and the “fold change (FC)” value [24] was 3.
